Source: ChEMBL document CHEMBL1136928, “Novel orally bioavailable gamma-secretase inhibitors with excellent in vivo activity” (J Med Chem, 2009)
pIC50: −log10 of the molar value. The source made the active and inactive calls. The rule behind the calls is not given here.

Tests used:
Gamma-secretase = experiment: Inhibition of gamma secretase in human SH-SY5Y cells by HTRF assay; type: cell-based
Mus musculus [1] = experiment: Reduction in amyloid beta40 production in po dosed human betaAAP overexpressing YAC mouse forebrain after 4 hrs; type: functional; details: Brain
Method in brief: (§1)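 APP-YAC transgenic mice overexpressing human βAPP; oral dosing as suspension in 0.5% methocel, 3 mg/kg (also 0.3 and 1 mg/kg for dose–response). Soluble Aβ(40) in forebrain measured 4 h post-dose; reduction expressed relative to vehicle-treated animals; ED50 from dose–response.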

Mus musculus [2] = experiment: Reduction in amyloid beta40 production in human betaAAP overexpressing YAC mouse forebrain at 3 mg/kg, po after 4 hrs relative to control; type: functional; design: scale not given: the % may be the effect or the level left; method in brief: as §1
[3] = Bioavailability in rat; type: ADME, organism-based; details: in vivo
[4] = Half life in rat; type: ADME, organism-based; details: in vivo
[5] = Bioavailability in dog; type: ADME, organism-based, Canis lupus familiaris; details: in vivo
[6] = Half life in dog; type: ADME, organism-based, Canis lupus familiaris; details: in vivo
[7] = Bioavailability in rhesus monkey; type: ADME, organism-based, Macaca mulatta; details: in vivo
[8] = Half life in rhesus monkey; type: ADME, organism-based, Macaca mulatta; details: in vivo
[9] = Inhibition of gamma secretase assessed as amyloid beta40 production
[10] = Inhibition of gamma secretase assessed as amyloid beta42 production

Row | pIC50 (Gamma-secretase) | SMILES | also measured
1 | 9.38 | O=S1(=O)N[C@@]2(CN1CC(F)(F)F)[C@@H]1CC[C@H]2Cc2ccc(-c3cn(-c4ccc(Cl)c(Cl)c4)cn3)cc2C1 | 
2 | 9.82 | O=S1(=O)N[C@@]2(CN1CC(F)(F)F)[C@@H]1CC[C@H]2Cc2ccc(-c3ncn(-c4ccc(F)cc4)n3)cc2C1 | 
3 | 9.62 | O=S1(=O)N[C@@]2(CN1CC(F)(F)F)[C@@H]1CC[C@H]2Cc2ccc(/C=C/CN3CCC(C(F)(F)F)CC3)cc2C1 | ED50 (Mus musculus [1]): 17 mg/kg
4 | 9.92 | O=S1(=O)N[C@@]2(CN1CC(F)(F)F)[C@@H]1CC[C@H]2Cc2ccc(-c3cn(-c4ccc(F)c(F)c4)cn3)cc2C1 | 
5 | 10.10 | O=S1(=O)N[C@@]2(CN1CC(F)(F)F)[C@@H]1CC[C@H]2Cc2ccc(-c3cn(-c4ccc(Cl)cc4)cn3)cc2C1 | 
6 | 10.22 | O=S1(=O)N[C@@]2(CN1CC(F)(F)F)[C@@H]1CC[C@H]2Cc2ccc(-c3cn(-c4ccc(F)cc4F)cn3)cc2C1 | 
7 | 9.38 | O=S1(=O)N[C@@]2(CN1CC(F)(F)F)[C@@H]1CC[C@H]2Cc2ccc(-c3ncc(-c4ccc(F)cc4)s3)cc2C1 | 
8 | 9.47 | O=S1(=O)N[C@@]2(CN1CC(F)(F)F)[C@@H]1CC[C@H]2Cc2ccc(-c3ncc(N4CCC(C(F)(F)F)CC4)s3)cc2C1 | 
9 | 9.34 | Cn1nc(-c2ccc3c(c2)C[C@H]2CC[C@@H](C3)[C@]23CN(CC(F)(F)F)S(=O)(=O)N3)cc1-c1cccc(F)c1 (racemic) | 
10 | 9.39 | Cn1nc(-c2ccc3c(c2)C[C@H]2CC[C@@H](C3)[C@]23CN(CC(F)(F)F)S(=O)(=O)N3)cc1-c1ccc(Cl)c(Cl)c1 | 
11 | 9.77 | O=S1(=O)N[C@@]2(CN1CC(F)(F)F)[C@@H]1CC[C@H]2Cc2ccc(-c3cn(-c4ccccc4F)cn3)cc2C1 | 
12 | 9.68 | Cn1nc(-c2ccc3c(c2)CC2CCC(C3)C23CN(CC(F)(F)F)S(=O)(=O)N3)cc1-c1ccccc1F (racemic) | 
13 | 8.78 | Cn1nc(-c2ccc(F)cc2)cc1-c1ccc2c(c1)CC1CCC(C2)C12CN(CC(F)(F)F)S(=O)(=O)N2 (racemic) | 
14 | 10.22 | Cn1nc(-c2ccc3c(c2)C[C@H]2CC[C@@H](C3)[C@]23CN(CC(F)(F)F)S(=O)(=O)N3)cc1-c1ccc(F)cc1F | 
15 | 10.52 | O=S1(=O)N[C@@]2(CN1CC(F)(F)F)[C@@H]1CC[C@H]2Cc2ccc(-c3cn(-c4ccc(F)cc4)cn3)cc2C1 | Activity (Mus musculus [2]): 66%
16 | 10.15 | Cn1nc(-c2ccc3c(c2)C[C@H]2CC[C@@H](C3)[C@]23CN(CC(F)(F)F)S(=O)(=O)N3)cc1-c1ccc(Cl)cc1 | 
17 | 9.09 | O=S1(=O)N[C@@]2(CN1CC(F)(F)F)[C@@H]1CC[C@H]2Cc2ccc(-c3cn(-c4cccc(F)c4)cn3)cc2C1 | 
18 | 10.22 | Cn1nc(-c2ccc3c(c2)C[C@H]2CC[C@@H](C3)[C@]23CN(CC(F)(F)F)S(=O)(=O)N3)cc1-c1ccc(F)c(F)c1 | 
19 | 10.22 | Cn1nc(-c2ccc3c(c2)C[C@H]2CC[C@@H](C3)[C@]23CN(CC(F)(F)F)S(=O)(=O)N3)cc1-c1ccc(F)cc1 | Activity (Mus musculus [2]): 84%; ED50 (Mus musculus [1]): 1 mg/kg; bioavailability [3]: 35%; half-life [4]: 2 h; bioavailability [5]: 42%; half-life [6]: > 10 h; bioavailability [7]: 45%; half-life [8]: 16 h; Activity [9]: Active; Activity [10]: Active
